Results: ChEMBL document CHEMBL1143668, “Reversal of P-glycoprotein-mediated multidrug resistance by sipholane triterpenoids” (J Nat Prod, 2007)
pIC50: −log10 of the molar value.

Test system: not listed separately
Assay: Reversal of P-gp-mediated multidrug resistance to Cytotoxicity of colchicine against human KB-C2 cells at 5 uM after 68 hrs by MTT assay
Assay type: functional, cell-based
Settings: KB-C2, 68 h
Procedure, shortened: (§1)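 KB-3-1 seeded at 4×10^4 cells/mL, KB-C2 at 7.5×10^4 cells/mL (KB-C2 kept in 2 μg/mL colchicine). MTT added for 4 h, DMSO solubilization, A570. IC50 by the Bliss method. Fold-resistance = IC50 / colchicine IC50 in KB-3-1. Mean ± SD, three independent experiments in triplicate.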

Compound | pIC50
CC1(C)O[C@@H]2CC[C@](C)(O)[C@H](CCC3C(C=O)=CCC4C(CC[C@@]4(C)O)C3(C)C)[C@@]2(C)CCC1=O (stereo partly drawn) | 5.20
CC1=C(CC[C@@H]2[C@@]3(C)CC[C@@H](O)C(C)(C)O[C@@H]3CC[C@]2(C)O)[C@](C)(C/C=C/C(C)(C)O)[C@H](O)CC1 [SIPHONELLINOL C] | 5.83
CC1(C)O[C@@H]2CC[C@](C)(O)[C@H](CCC3C(CO)=CCC4C(CC[C@@]4(C)O)C3(C)C)[C@@]2(C)CCC1=O (stereo partly drawn) | 5.22
CC1=CCC2C(CC[C@@]2(C)O)C(C)(C)C1CC[C@@H]1[C@@]2(C)CC[C@@H](O)C(C)(C)O[C@@H]2CC[C@]1(C)O (stereo partly drawn) [SIPHOLENOL A] | 6.68
CC1(C)C(CC[C@@H]2[C@@]3(C)CC[C@@H](O)C(C)(C)O[C@@H]3CC[C@]2(C)O)C(CO)=CCC2C1CC[C@@]2(C)O (stereo partly drawn) [28-HYDROXYSIPHOLENOL A] | 5.29
CC1(C)O[C@@H]2CC[C@](C)(O)[C@H](CC[C@@]34O[C@]3(C)[C@H](O)CC3C(CC[C@@]3(C)O)C4(C)C)[C@@]2(C)CC[C@H]1O (stereo partly drawn) [SIPHOLENOL I] | 5.54
CC1=CCC2C(CC[C@@]2(C)O)C(C)(C)C1CC[C@@H]1[C@@]2(C)CCC(=O)C(C)(C)O[C@@H]2CC[C@]1(C)O (stereo partly drawn) [SIPHOLENONE A] | 6.03
CC1(C)C(CC[C@@H]2[C@@]3(C)CC[C@@H](O)C(C)(C)O[C@@H]3CC[C@]2(C)O)C(C=O)=CCC2C1CC[C@@]2(C)O (stereo partly drawn) | 5.55

Test system: KB
Assay: Cytotoxicity against KB cells expressing MRP1 after 68 hrs by MTT assay
Assay type: functional, cell-based
Settings: Homo sapiens
Procedure, shortened: (§2)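 Human epidermoid carcinoma KB-3-1 (parental) and sublines: KB/MRP1 (MRP1 cDNA-transfected), KB-CV60 (kept in 1 μg/mL cepharanthine + 60 ng/mL vincristine), KB-C2 (kept in 2 μg/mL colchicine). DMEM with 10% bovine serum, 37 °C, 5% CO₂. Seeded at 4×10^4 (KB-3-1), 5×10^4 (KB/MRP1) or 7.5×10^4 cells/mL (KB-CV60, KB-C2). Compound dilution series for 68 h, then MTT 4 h. Formazan dissolved in DMSO, A570. IC50 from survival curves by the Bliss method.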

Compound | pIC50
CC1(C)O[C@@H]2CC[C@](C)(O)[C@H](CCC3C(C=O)=CCC4C(CC[C@@]4(C)O)C3(C)C)[C@@]2(C)CCC1=O (stereo partly drawn) | < 4.30
CC1=C(CC[C@@H]2[C@@]3(C)CC[C@@H](O)C(C)(C)O[C@@H]3CC[C@]2(C)O)[C@](C)(C/C=C/C(C)(C)O)[C@H](O)CC1 [SIPHONELLINOL C] | < 4.30
CC1(C)O[C@@H]2CC[C@](C)(O)[C@H](CCC3C(CO)=CCC4C(CC[C@@]4(C)O)C3(C)C)[C@@]2(C)CCC1=O (stereo partly drawn) | < 4.30
CC1=CCC2C(CC[C@@]2(C)O)C(C)(C)C1CC[C@@H]1[C@@]2(C)CC[C@@H](O)C(C)(C)O[C@@H]2CC[C@]1(C)O (stereo partly drawn) [SIPHOLENOL A] | < 4.30
CC1(C)C(CC[C@@H]2[C@@]3(C)CC[C@@H](O)C(C)(C)O[C@@H]3CC[C@]2(C)O)C(CO)=CCC2C1CC[C@@]2(C)O (stereo partly drawn) [28-HYDROXYSIPHOLENOL A] | < 4.30
CC1(C)O[C@@H]2CC[C@](C)(O)[C@H](CC[C@@]34O[C@]3(C)[C@H](O)CC3C(CC[C@@]3(C)O)C4(C)C)[C@@]2(C)CC[C@H]1O (stereo partly drawn) [SIPHOLENOL I] | < 4.30
CC1=CCC2C(CC[C@@]2(C)O)C(C)(C)C1CC[C@@H]1[C@@]2(C)CCC(=O)C(C)(C)O[C@@H]2CC[C@]1(C)O (stereo partly drawn) [SIPHOLENONE A] | < 4.30
CC1(C)C(CC[C@@H]2[C@@]3(C)CC[C@@H](O)C(C)(C)O[C@@H]3CC[C@]2(C)O)C(C=O)=CCC2C1CC[C@@]2(C)O (stereo partly drawn) | < 4.30

Test system: KB 3-1
Assay: Reversal of P-gp-mediated multidrug resistance to Cytotoxicity of colchicine against human KB-3-1 cells at 5 uM after 68 hrs by MTT assay
Assay type: functional, cell-based
Settings: KB 3-1, 68 h
Procedure, shortened: as §1

Compound | pIC50
CC1(C)O[C@@H]2CC[C@](C)(O)[C@H](CCC3C(C=O)=CCC4C(CC[C@@]4(C)O)C3(C)C)[C@@]2(C)CCC1=O (stereo partly drawn) | 8.25
CC1=C(CC[C@@H]2[C@@]3(C)CC[C@@H](O)C(C)(C)O[C@@H]3CC[C@]2(C)O)[C@](C)(C/C=C/C(C)(C)O)[C@H](O)CC1 [SIPHONELLINOL C] | 8.11
CC1(C)O[C@@H]2CC[C@](C)(O)[C@H](CCC3C(CO)=CCC4C(CC[C@@]4(C)O)C3(C)C)[C@@]2(C)CCC1=O (stereo partly drawn) | 8.20
CC1=CCC2C(CC[C@@]2(C)O)C(C)(C)C1CC[C@@H]1[C@@]2(C)CC[C@@H](O)C(C)(C)O[C@@H]2CC[C@]1(C)O (stereo partly drawn) [SIPHOLENOL A] | 8.30
CC1(C)C(CC[C@@H]2[C@@]3(C)CC[C@@H](O)C(C)(C)O[C@@H]3CC[C@]2(C)O)C(CO)=CCC2C1CC[C@@]2(C)O (stereo partly drawn) [28-HYDROXYSIPHOLENOL A] | 8.23
CC1(C)O[C@@H]2CC[C@](C)(O)[C@H](CC[C@@]34O[C@]3(C)[C@H](O)CC3C(CC[C@@]3(C)O)C4(C)C)[C@@]2(C)CC[C@H]1O (stereo partly drawn) [SIPHOLENOL I] | 8.07
CC1=CCC2C(CC[C@@]2(C)O)C(C)(C)C1CC[C@@H]1[C@@]2(C)CCC(=O)C(C)(C)O[C@@H]2CC[C@]1(C)O (stereo partly drawn) [SIPHOLENONE A] | 8.28
CC1(C)C(CC[C@@H]2[C@@]3(C)CC[C@@H](O)C(C)(C)O[C@@H]3CC[C@]2(C)O)C(C=O)=CCC2C1CC[C@@]2(C)O (stereo partly drawn) | 8.30

Test system: not listed separately
Assay: Cytotoxicity against KB-C2 cells overexpressing P-gp after 68 hrs by MTT assay
Assay type: functional, cell-based
Settings: Homo sapiens, KB-C2, 68 h
Procedure, shortened: as §2

Compound | pIC50
CC1(C)O[C@@H]2CC[C@](C)(O)[C@H](CCC3C(C=O)=CCC4C(CC[C@@]4(C)O)C3(C)C)[C@@]2(C)CCC1=O (stereo partly drawn) | < 4.30
CC1=C(CC[C@@H]2[C@@]3(C)CC[C@@H](O)C(C)(C)O[C@@H]3CC[C@]2(C)O)[C@](C)(C/C=C/C(C)(C)O)[C@H](O)CC1 [SIPHONELLINOL C] | < 4.30
CC1(C)O[C@@H]2CC[C@](C)(O)[C@H](CCC3C(CO)=CCC4C(CC[C@@]4(C)O)C3(C)C)[C@@]2(C)CCC1=O (stereo partly drawn) | < 4.30
CC1=CCC2C(CC[C@@]2(C)O)C(C)(C)C1CC[C@@H]1[C@@]2(C)CC[C@@H](O)C(C)(C)O[C@@H]2CC[C@]1(C)O (stereo partly drawn) [SIPHOLENOL A] | < 4.30
CC1(C)C(CC[C@@H]2[C@@]3(C)CC[C@@H](O)C(C)(C)O[C@@H]3CC[C@]2(C)O)C(CO)=CCC2C1CC[C@@]2(C)O (stereo partly drawn) [28-HYDROXYSIPHOLENOL A] | < 4.30
CC1(C)O[C@@H]2CC[C@](C)(O)[C@H](CC[C@@]34O[C@]3(C)[C@H](O)CC3C(CC[C@@]3(C)O)C4(C)C)[C@@]2(C)CC[C@H]1O (stereo partly drawn) [SIPHOLENOL I] | < 4.30
CC1=CCC2C(CC[C@@]2(C)O)C(C)(C)C1CC[C@@H]1[C@@]2(C)CCC(=O)C(C)(C)O[C@@H]2CC[C@]1(C)O (stereo partly drawn) [SIPHOLENONE A] | < 4.30
CC1(C)C(CC[C@@H]2[C@@]3(C)CC[C@@H](O)C(C)(C)O[C@@H]3CC[C@]2(C)O)C(C=O)=CCC2C1CC[C@@]2(C)O (stereo partly drawn) | < 4.30

Test system: not listed separately
Assay: Cytotoxicity against KB-CV60 cells expressing MRP1 after 68 hrs by MTT assay
Assay type: functional, cell-based
Settings: Homo sapiens, KB-CV60, 68 h
Procedure, shortened: as §2

Compound | pIC50
CC1(C)O[C@@H]2CC[C@](C)(O)[C@H](CCC3C(C=O)=CCC4C(CC[C@@]4(C)O)C3(C)C)[C@@]2(C)CCC1=O (stereo partly drawn) | < 4.30
CC1=C(CC[C@@H]2[C@@]3(C)CC[C@@H](O)C(C)(C)O[C@@H]3CC[C@]2(C)O)[C@](C)(C/C=C/C(C)(C)O)[C@H](O)CC1 [SIPHONELLINOL C] | < 4.30
CC1(C)O[C@@H]2CC[C@](C)(O)[C@H](CCC3C(CO)=CCC4C(CC[C@@]4(C)O)C3(C)C)[C@@]2(C)CCC1=O (stereo partly drawn) | < 4.30
CC1=CCC2C(CC[C@@]2(C)O)C(C)(C)C1CC[C@@H]1[C@@]2(C)CC[C@@H](O)C(C)(C)O[C@@H]2CC[C@]1(C)O (stereo partly drawn) [SIPHOLENOL A] | < 4.30
CC1(C)C(CC[C@@H]2[C@@]3(C)CC[C@@H](O)C(C)(C)O[C@@H]3CC[C@]2(C)O)C(CO)=CCC2C1CC[C@@]2(C)O (stereo partly drawn) [28-HYDROXYSIPHOLENOL A] | < 4.30
CC1(C)O[C@@H]2CC[C@](C)(O)[C@H](CC[C@@]34O[C@]3(C)[C@H](O)CC3C(CC[C@@]3(C)O)C4(C)C)[C@@]2(C)CC[C@H]1O (stereo partly drawn) [SIPHOLENOL I] | < 4.30
CC1=CCC2C(CC[C@@]2(C)O)C(C)(C)C1CC[C@@H]1[C@@]2(C)CCC(=O)C(C)(C)O[C@@H]2CC[C@]1(C)O (stereo partly drawn) [SIPHOLENONE A] | < 4.30
CC1(C)C(CC[C@@H]2[C@@]3(C)CC[C@@H](O)C(C)(C)O[C@@H]3CC[C@]2(C)O)C(C=O)=CCC2C1CC[C@@]2(C)O (stereo partly drawn) | < 4.30

Test system: not listed separately
Assay: Cytotoxicity against KB-3-1 cells after 68 hrs by MTT assay
Assay type: functional, cell-based
Settings: Homo sapiens, KB 3-1, 68 h
Procedure, shortened: as §2

Compound | pIC50
CC1(C)O[C@@H]2CC[C@](C)(O)[C@H](CCC3C(C=O)=CCC4C(CC[C@@]4(C)O)C3(C)C)[C@@]2(C)CCC1=O (stereo partly drawn) | < 4.30
CC1=C(CC[C@@H]2[C@@]3(C)CC[C@@H](O)C(C)(C)O[C@@H]3CC[C@]2(C)O)[C@](C)(C/C=C/C(C)(C)O)[C@H](O)CC1 [SIPHONELLINOL C] | < 4.30
CC1(C)O[C@@H]2CC[C@](C)(O)[C@H](CCC3C(CO)=CCC4C(CC[C@@]4(C)O)C3(C)C)[C@@]2(C)CCC1=O (stereo partly drawn) | < 4.30
CC1=CCC2C(CC[C@@]2(C)O)C(C)(C)C1CC[C@@H]1[C@@]2(C)CC[C@@H](O)C(C)(C)O[C@@H]2CC[C@]1(C)O (stereo partly drawn) [SIPHOLENOL A] | < 4.30
CC1(C)C(CC[C@@H]2[C@@]3(C)CC[C@@H](O)C(C)(C)O[C@@H]3CC[C@]2(C)O)C(CO)=CCC2C1CC[C@@]2(C)O (stereo partly drawn) [28-HYDROXYSIPHOLENOL A] | < 4.30
CC1(C)O[C@@H]2CC[C@](C)(O)[C@H](CC[C@@]34O[C@]3(C)[C@H](O)CC3C(CC[C@@]3(C)O)C4(C)C)[C@@]2(C)CC[C@H]1O (stereo partly drawn) [SIPHOLENOL I] | < 4.30
CC1=CCC2C(CC[C@@]2(C)O)C(C)(C)C1CC[C@@H]1[C@@]2(C)CCC(=O)C(C)(C)O[C@@H]2CC[C@]1(C)O (stereo partly drawn) [SIPHOLENONE A] | < 4.30
CC1(C)C(CC[C@@H]2[C@@]3(C)CC[C@@H](O)C(C)(C)O[C@@H]3CC[C@]2(C)O)C(C=O)=CCC2C1CC[C@@]2(C)O (stereo partly drawn) | < 4.30
